In ChEMBL document CHEMBL1137471, “Dihydroxypyridopyrazine-1,6-dione HIV-1 integrase inhibitors” (Bioorg Med Chem Lett, 2007):

Assays:
MT4 = experiment: Cytotoxicity against human MT4 cells upto 20 uM after 24 hrs; assay type: cell-based; details: mt4, 24 h
[1] = system: Human immunodeficiency virus 1; experiment: Antiviral activity against HIV1 3B infected in human MT4 cells assessed as inhibition of replication after 3 days by ELISA; assay type: functional; details: Human immunodeficiency virus 1, 3B, MT4, 72 h; read-out: CIC95
[2] = target: Human immunodeficiency virus type 1 integrase (Human immunodeficiency virus 1, UniProt Q7ZJM1); experiment: Inhibition of HIV1 recombinant integrase strand transfer activity
In short: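 Strand transfer by recombinant HIV-1 integrase (0.1 µM) preassembled on immobilized oligonucleotides. Inhibition is relative to a no-inhibitor control run in quadruplicate and averaged, with background subtracted. IC50 given as mean of three experiments with standard deviation.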

Rattus norvegicus = species on record: Rattus norvegicus; experiment: Plasma concentration in rat after 2 to 24 hrs; assay type: ADME, organism-based; details: in vivo
In short: (§1)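 Rats dosed orally at 10 mg/kg as a solution in 1% aqueous methylcellulose. Plasma sampled through 24 h.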

[3] = Bioavailability in rat at 10 mg/kg, po; assay type: ADME, organism-based; details: in vivo; in short: as §1
Liver [4] = experiment: Protein binding in rat liver after 24 hrs; assay type: ADME, tissue-based
In short: (§2)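 [14C]-labelled compound given to rats in vivo. Irreversibly bound radioactivity measured in plasma and liver at 2, 6 and 24 h, expressed as pmol equiv/mg protein.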

Liver microsomes [5] = experiment: Protein binding in human liver microsomes per 60 mins in presence of NADPH; assay type: ADME, Microsome; details: 1 h
In short: (§3)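 [14C]-labelled compound incubated with rat or human liver microsomes, with or without NADPH. Irreversibly bound radioactivity expressed as pmol equiv/mg/60 min.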

Liver microsomes [6] = experiment: Protein binding in human liver microsomes per 60 mins in absence of NADPH; assay type: ADME, Microsome; details: 1 h; in short: as §3
Liver microsomes [7] = experiment: Protein binding in rat liver microsomes per 60 mins in presence of NADPH; assay type: ADME, Microsome; details: 1 h; in short: as §3
Plasma [8] = experiment: Protein binding in rat plasma after 2 hrs; assay type: ADME, cell-free; in short: as §2
Liver microsomes [9] = experiment: Protein binding in rat liver microsomes per 60 mins in absence of NADPH; assay type: ADME, Microsome; details: 1 h; in short: as §3
Plasma [10] = experiment: Protein binding in rat plasma after 6 hrs; assay type: ADME, cell-free; in short: as §2
Plasma [11] = experiment: Protein binding in rat plasma after 24 hrs; assay type: ADME, cell-free; in short: as §2
Liver [12] = experiment: Protein binding in rat liver after 6 hrs; assay type: ADME, tissue-based; in short: as §2
Liver [13] = experiment: Protein binding in rat liver after 2 hrs; assay type: ADME, tissue-based; in short: as §2

Chain of Human immunodeficiency virus type 1 integrase (Q7ZJM1 whole entry): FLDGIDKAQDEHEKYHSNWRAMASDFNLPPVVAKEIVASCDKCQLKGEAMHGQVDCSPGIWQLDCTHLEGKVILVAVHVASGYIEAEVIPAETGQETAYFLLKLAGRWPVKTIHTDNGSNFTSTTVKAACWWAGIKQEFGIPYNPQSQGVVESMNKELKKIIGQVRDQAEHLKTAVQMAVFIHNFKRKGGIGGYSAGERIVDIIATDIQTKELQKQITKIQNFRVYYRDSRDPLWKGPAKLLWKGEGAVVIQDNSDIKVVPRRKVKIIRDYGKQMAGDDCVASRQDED

Row | IC50 [2] [nM] | Compound | Activity (MT4) | IC95 [1] [nM] | other results
1 | 20 | N#Cc1c(O)c(O)c2n(c1=O)CCN(Cc1ccc(F)cc1)C2=O | Non-toxic | > 1000 | –
2 | 100 | O=C1c2c(O)c(O)cc(=O)n2CCN1Cc1ccc(F)cc1 | Non-toxic | 310 | concentration (Rattus norvegicus): 500 nM; bioavailability [3]: 69%
3 | 40 | O=c1c2c(O)c(O)cc(=O)n2ccn1Cc1ccc(F)cc1 | – | – | –
4 | 20 | O=C1c2c(O)c(O)c(I)c(=O)n2CCN1Cc1ccc(F)cc1 | Non-toxic | > 1000 | –
5 | 370 | O=C1c2c(O)c(O)cc(=O)n2CCN1Cc1ccccc1Cl | Non-toxic | > 1000 | –
6 | 40 | O=C1c2c(O)c(O)cc(=O)n2CCN1Cc1cccc(Cl)c1 | Non-toxic | 500 | –
7 | 380 | O=C1c2c(O)c(O)cc(=O)n2CCN1Cc1ccc(Cl)cc1 | Non-toxic | 1000 | –
8 | 40 | O=C1c2c(O)c(O)cc(=O)n2CCN1Cc1ccc(F)c(Cl)c1 | Non-toxic | 250 | –
9 | 30 | O=C1c2c(O)c(O)c(Br)c(=O)n2CCN1Cc1ccc(F)cc1 | Non-toxic | 1000 | –
10 | 230 | O=C1c2c(O)c(O)cc(=O)n2CCN1Cc1ccccc1 | Non-toxic | 2500 | –
11 | – | O=C1c2[14c](O)[14c](O)cc(=O)n2CCN1Cc1ccc(F)cc1 | – | – | PPB (Liver [4]): < 5 pmolequiv/mg; Activity (Liver microsomes [5]): 19.6 pmolequiv/mg; Activity (Liver microsomes [6]): 15.2 pmolequiv/mg; Activity (Liver microsomes [7]): 24.2 pmolequiv/mg; PPB (Plasma [8]): < 5 pmolequiv/mg; Activity (Liver microsomes [9]): 24.7 pmolequiv/mg; PPB (Plasma [10]): < 5 pmolequiv/mg; PPB (Plasma [11]): < 5 pmolequiv/mg; PPB (Liver [12]): < 5 pmolequiv/mg; PPB (Liver [13]): < 5 pmolequiv/mg
12 | 1040 | O=C1c2c(O)c(O)cc(=O)n2CCCN1Cc1ccc(F)cc1 | – | – | –
